assay: Toxicity liver stage against HepG2, at 10uM; type: cell-based; design: test concentration 10 uM, cell line HepG2-A16-CD81EGFP; settings: human, HepG2-A16-CD81EGFP cells; read-out: INHIBITION
How it was run: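 Uninfected HepG2-A16-CD81EGFP cells, 3 × 10^3 per well, 1536-well, plated on prespotted compound at 10 μM final, parasite-free screening media added to match infected plates; puromycin 10 μM positive, DMSO 0.5% negative; run in parallel with 48 h PbLuc assay at 37 °C, 5% CO2; viability by CellTiter-Glo luminescence, normalized to controls.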

SMILES	cytotoxicity at 10 µM [%]
O=c1[nH]ncn1-c1cccc(C(F)(F)F)c1	-2
O=C(NCN1CCc2ccccc2C1)c1cnccn1	20.2
COc1ccccc1S(=O)(=O)NCC(c1cccn1C)N(C)C (stereo not given)	1.51
COCC(=O)N1CCC2(CC1)CC(OC)c1ccc(F)cc12 (stereo not given)	-134
N#Cc1cccc(CN2C[C@@H](NC(=O)C3CC3)[C@H]3OCCC[C@H]32)c1	6.44
CC(=O)NCC(=O)N1Cc2ccnn2CC(COCCN(C)C)C1 (stereo not given)	6.15
CC(C)n1cnc(-c2nc(C(=O)N3CCN(C)CC3)c3ccccn23)c1	8.88
Cc1csc(CN2CC[C@H]3C[C@H](c4noc(C)n4)O[C@@H]3C2)n1	-2.97
O=C(O)c1ccc2c(CN3CCCC3)c[nH]c2c1	-2.09
CC(=O)N1N=C(c2ccccc2)OC1C(=O)NCCc1cccc(Cl)c1 (stereo not given)	2.82
CCNC(=O)N1CCC2(C1)c1ccccc1S(=O)(=O)N2CCC(C)C (stereo not given)	-8.25
COc1cc(CNc2ccc(Cl)cc2)ccc1OCC(=O)O	3.63
CC(C(=O)Nc1ccc(Cl)cn1)n1ccc(C(F)(F)F)n1 (stereo not given)	17.6
O=C1NC2(CCCCC2)c2nnnn2-c2ccc(Br)cc21	6.83
Cc1nn(C)c2c(NCCCn3cccn3)nc(C3CC3)nc12	12.9
COc1c(Br)c(CC2CC(CO)=NO2)c(Br)c2c1OCO2 (stereo not given)	6.97
O=C1CC(c2ccc(C(F)(F)F)cc2)c2snc(C(=O)O)c2N1 (stereo not given)	10.7
CCNC(=O)C1(Cc2cc(-c3ccccc3)no2)CCCN(C(C)=O)C1 (stereo not given)	15.9
CNc1nc(C2CCCN(C(=O)CNC(C)=O)C2)nc2c1CN(C)CC2 (stereo not given)	-10.9
Cn1nccc1-c1cc(C2CCN(S(C)(=O)=O)CC2)ccn1	-28.2
CCCn1ccnc1CN1CCCC1c1cccc(-n2ccnc2)n1 (stereo not given)	-22.2
O=C1OCCN1CCSc1nnnn1CC(F)(F)F	-41.5

SMILES	cytotoxicity at 10 µM [%]
COc1ccnc(N2CCC(OCCN3CCCCC3)C2)n1 (stereo not given)	-44.9
Cc1nc(CN2CCOC3(CCCC3)C2)no1	-6.65
O=S(=O)(NCCCn1ccc2ccccc21)N1CCCCC1	12.8
O=C(Nc1ccc(F)cc1-c1nc(C2CC2)no1)N1CC[C@@H](O)C1	-1.54
CC(C)S(=O)(=O)C(C)C(=O)NCc1ccccc1OCc1ccccc1 (stereo not given)	18.8
CCn1nc2c(cc1=O)CN(Cc1nc(-c3ccoc3)no1)CC2	4.9
Cc1cc(C(F)(F)F)c2c(=O)n(Cc3cc(C)on3)n(C)c2n1	1.46
CC(CC(=O)c1ccco1)NC(=O)c1ccccn1 (stereo not given)	-5.14
Cc1cc(N2CCSCC2)ccc1NC(=O)N(CCO)C1CC1	-10.1
CN(C)C(=O)CNC(=O)c1cc2ccccc2nc1N1CCCC1	-6.18
Cn1nc2c(cc1=O)CN(c1ncnc3sccc13)CC2	7.97
O=C(c1cn(-c2ccccc2Cl)nn1)N1CCN(CCO)CC1	-2.88
Cc1ccc(C(CNCc2cccnc2)N2CCOCC2)s1 (stereo not given)	4.03
CCSCCC(=O)Nc1ncn(Cc2ccccc2)n1	4.74
COCC(=O)NC1CCN(c2cccc(OC(F)(F)F)c2)C1=O (stereo not given)	-3.17
CC(c1cccc(O)c1)N(C)S(N)(=O)=O (stereo not given)	-1.89
COc1cc(/C=C/c2ncc(C(=O)O)s2)cc(OC)c1	-3.86
CC1CN(C2CCN(Cc3nccn3CC(F)(F)F)CC2)CCO1 (stereo not given)	-1.32
CCN1CCN(c2ccc(C(=O)NC(C)c3ccncc3)cc2)CC1 (stereo not given)	-16.6
Cn1c(=O)oc2ccc(Nc3ncc(C#N)cc3Cl)cc21	-1.21
CC(C(=O)NCCc1cccs1)N1CCC(n2ccnc2)CC1 (stereo not given)	-16
Cc1cc(C)n(CC2CCCCN2C(=O)c2sccc2C#N)n1 (stereo not given)	-0.497

SMILES	cytotoxicity at 10 µM [%]
Cc1nc(N2CCCC2)ccc1NCc1ccccn1	5.13
O=C(COCc1ccccc1Cl)Nc1ccnn1CC1CCOC1 (stereo not given)	-1.9
O=C(NCc1ccco1)Nc1cccc(S(=O)(=O)C(F)F)c1	-54.8
CC(Oc1ccccc1C#N)C(=O)NC1CC1 (stereo not given)	6.21
CN(C)C(=O)CNS(=O)(=O)c1cc(Br)ccc1F	-47.1
O=C(c1ccc[nH]1)N1CCCn2c(CN3CCCCC3)nnc2C1	-106
Cc1cccc(N2CC3(COCCN(c4ccncn4)C3)OCC2=O)c1 (stereo not given)	-105
Cc1occc1C(=O)N1CCC2(CC1)NC(=O)CC2c1cnn(C)c1 (stereo not given)	-4.99
COCCC1(CO)CCCN(C(=O)c2ccc(C(C)C)[nH]c2=O)C1 (stereo not given)	-55.1
OCc1ccc(CN(CCCn2ccnc2)Cc2ccncc2)o1	-4.41
Cc1ccc(C(=O)N2CCC3(CC2)CN(CCN(C)C)C(=O)O3)c(F)c1	7.46
CCc1nnc(CN(C)c2nccc(N3CCCC(O)C3)n2)o1 (stereo not given)	-4.68
CCOC(=O)CC1CCCCN1C(=O)c1cc(=O)[nH]c(=O)[nH]1 (stereo not given)	5.76
CCC[C@H]1CN(Cc2ccc(N(C)C)nc2)C[C@@H]1NC(=O)CO	9.23
CC(C)[C@H]1COC(=O)N1CC(=O)N(C)CCCn1cccn1	-157
Cc1ccccc1-n1cc(CN(C)C(=O)CC2C(=O)NCCN2C)cn1 (stereo not given)	6.89
CCn1cncc1C1CC(=O)Nc2c1c(C)nn2-c1ccc(C)cc1 (stereo not given)	-8.23
Cc1nc(CCN2CCC(Oc3ccccc3F)CC2)cs1	6.9
COCCN(C)C[C@@H]1CN(C(=O)c2ccc3c(c2)OCO3)C[C@@H]1CO	8.47
CCN(Cc1ccc(O)c(C(=O)O)c1)CC1CCCO1 (stereo not given)	3.9
Cc1cc(C(=O)N2CC[C@@]3(O)CCN(S(C)(=O)=O)C[C@H]3C2)c(C)n1C	-8
CC(C)c1nccn1CCCNC(=O)c1ccc(-c2cnn(C)c2)nc1	-9.36

SMILES	cytotoxicity at 10 µM [%]
CCc1cc(N(C)Cc2ccncn2)n2nc(C)c(C)c2n1	4.34
O=C(CCC1CCN(C2CCSCC2)CC1)NCC1CCCO1 (stereo not given)	8.73
CC(C)N1CCC(c2nnc(CN3CCCC3)n2C2CC2)CC1	-4.57
O=C(NCCc1ccc2c(c1)OCO2)C1CCCN(Cc2ccco2)C1 (stereo not given)	0.209
Cc1nccn1CC1CCCN(C(=O)Cc2ccsc2)C1 (stereo not given)	16.2
CC(CCc1ccc(O)cc1)NC1CCN(C(=O)C(C)C)CC1 (stereo not given)	-4.89
Cc1nc(CN2CCC(c3nc4ccccc4n3C)CC2)co1	13.5
Cc1ccc(O)c(C(=O)N2CCC3(CCCNC3)C2)c1 (stereo not given)	-10.2
CC(C)c1nc(N2CCC(N3CCCCCC3)CC2)c2cnn(C)c2n1	-135
c1cc(CN2CCC(n3cc(CN4CCCC4)nn3)CC2)cs1	-6.26
Cc1cc(C2CCC2)nc(N2CCC3(CCCNC3=O)C2)n1 (stereo not given)	-3.83
Cc1ccc(C(=O)NCCC2CCN(C)CC2)cc1N(C)S(C)(=O)=O	-15.1
CC(C)Oc1ccc2c(NC(=O)CN(C)C)nn(CC(F)(F)F)c2c1	1.6
Cc1nc2c(c(NCc3ccccc3)n1)CCN(C(=O)C1CCC1)CC2	14.3
NCC1Cc2cc(-c3cncc(C(=O)N4CCOCC4)n3)cc(Cl)c2O1 (stereo not given)	-42.8
O=C(CCc1ccccc1)C1CCCN(C(=O)c2cncc(Cl)c2)C1 (stereo not given)	1.72
c1cnnc(N2CCCC2CNCc2nc(-c3ccoc3)no2)c1 (stereo not given)	-18.7
Cc1cccc(OCC(O)CN2CCC(c3ccn[nH]3)CC2)c1 (stereo not given)	-3.6
COc1cccc(Nc2nc(N3CCCC3)nc3c2CNCC3)c1	-6.41
Cc1ccc(CN(Cc2cccnc2)C2CC(C)(C)NC(C)(C)C2)s1	4.94
OC1CCN(Cc2ccnc(-c3cccnc3)n2)CC1	-20.7
CN1CC(=O)N(c2cccc(F)c2)CC12CCN(Cc1nccs1)C2 (stereo not given)	2.08

SMILES	cytotoxicity at 10 µM [%]
CCN1CCOCC12CCN(C(=O)c1ccsc1)CC2	-146
COC[C@@H]1CCC[C@]12CN(CCc1ccccc1)CCO2	0.312
Cn1nnc2c1C(COCC1CC1)CN(Cc1ccoc1)C2 (stereo not given)	2.49
Fc1cccc(CN2CCC3(CCCN3c3ncccn3)CC2)c1	3.62
CC(C)NC(=O)N1CCN(Cc2ccccn2)CC2(CC(=O)N(C)C2)C1 (stereo not given)	2.79
Cc1cnc(N2CCN3C[C@H](OCc4ccccn4)C[C@H]3C2)nc1	-1.68
CCOCC(=O)N1Cc2nnn(C)c2C(COCc2ccccn2)C1 (stereo not given)	-3.23
Cc1ncsc1CN1C[C@@H]2COC[C@]2(C(=O)NCc2cccnc2)C1	-106
O=C(c1ccsc1)N1CCO[C@@H]2CN(Cc3nccs3)C[C@@H]2C1	-108
COCCN1CCOCC12CCN(c1cnccn1)CC2	-102
Cc1noc(C)c1CN1CCC2(CC1)C(c1ccccc1)CC(=O)N2C (stereo not given)	-105
c1ccc(CN2CCC3(CC2)CCN(c2ccccn2)C3)nc1	-128
Cc1cccc(CN2CC[C@@H]3[C@@H]2CCN3C(=O)Cc2cccs2)n1	-114
O=C(Nc1cccnc1)[C@H]1C[C@H]2OCC[C@H]2N(CC2CC2)C1	4.7
c1cn2c(n1)CN(CC1CC1)CC(CN1CCOCC1)C2 (stereo not given)	1.49
COc1ccc2c(ccn2CCCN)c1	-3.91
CCCn1nccc1NC(=O)CN1CCCC1Cn1cc(C)cn1 (stereo not given)	-8.09
Cc1cnc(C(=O)N2C[C@@H]3CC[C@H]2CN(Cc2cscn2)C3)[nH]1	4.16
O=c1c2c[nH]c(N3CCCC3)nc-2cn1C1CCS(=O)(=O)C1 (stereo not given)	1.09
CCC=C(C)C(=O)NCc1ccnc(OC)c1	-2.51
Cc1ccc(CN2C[C@@H]3C[C@H](C(=O)NCc4cccnc4)[C@H](C2)O3)cc1	2.5
Cc1cnc(C(=O)N2C[C@@H]3CC[C@H]2CN(S(=O)(=O)N(C)C)C3)cn1	-6.77

From ChEMBL document CHEMBL4513216, “Probing the Open Global Health Chemical Diversity Library for Multistage-Active Starting Points for Next-Generation Antimalarials” (ACS Infect Dis, 2020)
